# Data as given in ChEMBL document CHEMBL4382245, “Balancing reactivity and antitumor activity: heteroarylthioacetamide derivatives as potent and time-dependent inhibitors of EGFR” (Eur J Med Chem, 2019).
# pIC50: −log10 of the molar value.
# What was measured:
# [1] = Cysteine reactivity in pH 10 CAPS buffer assessed as half life for cysteine-compound adduct formation at 10 uM after 24 hrs in presence of 100 molar excess cysteine by LC-MS analysis
# Summary of the method: (§1)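 Compound at 10 µM added to freshly prepared 1 mM cysteine (1:100) in 50 mM CAPS pH 10, ionic strength 0.15 M with KCl; 37 °C; Cys-conjugate measured after 24 h by LC-MS in MRM mode. Half-life from LC-MS; conjugate peak area scaled to the 2-chloroacetamide conjugate set at 10,000.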
# [2] = molecular target: T1, Epidermal growth factor receptor (Homo sapiens, UniProt P00533); test: Inhibition of wild type EGFR autophosphorylation in human A549 cells by Western blot analysis; assay type: cell-based
# T1 sequence (P00533 whole entry): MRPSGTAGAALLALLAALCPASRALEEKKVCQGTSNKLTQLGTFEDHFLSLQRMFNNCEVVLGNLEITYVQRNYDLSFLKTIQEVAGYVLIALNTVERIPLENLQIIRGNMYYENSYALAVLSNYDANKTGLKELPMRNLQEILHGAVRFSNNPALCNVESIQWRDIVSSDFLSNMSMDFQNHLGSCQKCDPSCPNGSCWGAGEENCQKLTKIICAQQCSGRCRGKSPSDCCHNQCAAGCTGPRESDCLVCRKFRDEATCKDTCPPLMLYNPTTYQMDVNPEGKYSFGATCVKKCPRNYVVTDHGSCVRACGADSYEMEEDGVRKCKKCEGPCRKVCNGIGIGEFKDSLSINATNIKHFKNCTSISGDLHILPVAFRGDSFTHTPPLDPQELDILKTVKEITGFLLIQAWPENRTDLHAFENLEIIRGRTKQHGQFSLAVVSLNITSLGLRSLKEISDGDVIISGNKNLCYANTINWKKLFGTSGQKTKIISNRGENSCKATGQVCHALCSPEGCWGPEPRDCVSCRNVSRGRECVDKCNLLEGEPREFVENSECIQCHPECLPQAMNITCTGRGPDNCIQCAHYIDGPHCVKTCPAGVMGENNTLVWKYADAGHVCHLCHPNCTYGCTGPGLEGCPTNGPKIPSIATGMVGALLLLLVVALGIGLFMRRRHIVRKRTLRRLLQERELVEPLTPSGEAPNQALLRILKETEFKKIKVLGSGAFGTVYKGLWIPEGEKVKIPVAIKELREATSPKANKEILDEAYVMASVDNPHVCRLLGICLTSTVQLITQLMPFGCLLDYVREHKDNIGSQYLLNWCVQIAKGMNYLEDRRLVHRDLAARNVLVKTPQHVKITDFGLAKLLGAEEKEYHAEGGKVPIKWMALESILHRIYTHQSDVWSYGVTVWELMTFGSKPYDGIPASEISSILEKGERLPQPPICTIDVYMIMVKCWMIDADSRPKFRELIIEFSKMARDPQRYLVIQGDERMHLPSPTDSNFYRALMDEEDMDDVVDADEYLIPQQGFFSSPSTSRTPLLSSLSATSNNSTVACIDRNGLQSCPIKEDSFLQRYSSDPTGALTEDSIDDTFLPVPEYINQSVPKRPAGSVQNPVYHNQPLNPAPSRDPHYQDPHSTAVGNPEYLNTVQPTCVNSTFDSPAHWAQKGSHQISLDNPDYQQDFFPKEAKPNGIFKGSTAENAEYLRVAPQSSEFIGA
# [3] = Drug uptake in human A549 cells at 1 uM after 1 hr by LC-MS analysis; assay type: ADME, cell-based; settings: a549, 1 h
# Summary of the method: (§2)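 A549 cells plated at 1,000,000 per 25 cm2 dish, dosed after 24 h at 1 µM final (0.1% DMSO), 1 h at 37 °C. Harvested at once or 8 h after three washes with fresh medium. Ethanol extraction, LC-MS quantitation as pmol/mg protein (Bradford), converted to µM using 4 µL cell volume per mg protein. Mean ± SD, three experiments.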
# [4] = Drug uptake in human A549 cells at 1 uM incubated for 1 hr followed by compound washout and measured after 8 hrs by LC-MS analysis; assay type: ADME, cell-based; settings: a549, 1 h; summary of the method: as §2
# A549 = test: Ratio of drug uptake in human A549 cells at 1 uM measured after 1 hr to drug uptake in human A549 cells at 1 uM incubated for 1 hr followed by compound washout and measured after 8 hrs; assay type: ADME, cell-based; settings: a549, 1 µM; summary of the method: as §2
# [5] = molecular target: T1, Epidermal growth factor receptor
# NCI-H1975 = test: cells; assay type: functional, cell-based; settings: Homo sapiens, NCI-H1975, 72 h
# [6] = molecular target: T1, Epidermal growth factor receptor; settings: A549, at 1 µM
# [7] = molecular target: T1, Epidermal growth factor receptor; settings: A549, at 1 µM; remark: listed apart in the source
# [8] = tested on: Epidermal growth factor receptor (Homo sapiens), P00533 [L858R,T790M]; settings: NCI-H1975, at 0.1 µM
# Sequence of Epidermal growth factor receptor (Homo sapiens), P00533 [L858R,T790M] (P00533 whole entry T790M/L858R, looked up): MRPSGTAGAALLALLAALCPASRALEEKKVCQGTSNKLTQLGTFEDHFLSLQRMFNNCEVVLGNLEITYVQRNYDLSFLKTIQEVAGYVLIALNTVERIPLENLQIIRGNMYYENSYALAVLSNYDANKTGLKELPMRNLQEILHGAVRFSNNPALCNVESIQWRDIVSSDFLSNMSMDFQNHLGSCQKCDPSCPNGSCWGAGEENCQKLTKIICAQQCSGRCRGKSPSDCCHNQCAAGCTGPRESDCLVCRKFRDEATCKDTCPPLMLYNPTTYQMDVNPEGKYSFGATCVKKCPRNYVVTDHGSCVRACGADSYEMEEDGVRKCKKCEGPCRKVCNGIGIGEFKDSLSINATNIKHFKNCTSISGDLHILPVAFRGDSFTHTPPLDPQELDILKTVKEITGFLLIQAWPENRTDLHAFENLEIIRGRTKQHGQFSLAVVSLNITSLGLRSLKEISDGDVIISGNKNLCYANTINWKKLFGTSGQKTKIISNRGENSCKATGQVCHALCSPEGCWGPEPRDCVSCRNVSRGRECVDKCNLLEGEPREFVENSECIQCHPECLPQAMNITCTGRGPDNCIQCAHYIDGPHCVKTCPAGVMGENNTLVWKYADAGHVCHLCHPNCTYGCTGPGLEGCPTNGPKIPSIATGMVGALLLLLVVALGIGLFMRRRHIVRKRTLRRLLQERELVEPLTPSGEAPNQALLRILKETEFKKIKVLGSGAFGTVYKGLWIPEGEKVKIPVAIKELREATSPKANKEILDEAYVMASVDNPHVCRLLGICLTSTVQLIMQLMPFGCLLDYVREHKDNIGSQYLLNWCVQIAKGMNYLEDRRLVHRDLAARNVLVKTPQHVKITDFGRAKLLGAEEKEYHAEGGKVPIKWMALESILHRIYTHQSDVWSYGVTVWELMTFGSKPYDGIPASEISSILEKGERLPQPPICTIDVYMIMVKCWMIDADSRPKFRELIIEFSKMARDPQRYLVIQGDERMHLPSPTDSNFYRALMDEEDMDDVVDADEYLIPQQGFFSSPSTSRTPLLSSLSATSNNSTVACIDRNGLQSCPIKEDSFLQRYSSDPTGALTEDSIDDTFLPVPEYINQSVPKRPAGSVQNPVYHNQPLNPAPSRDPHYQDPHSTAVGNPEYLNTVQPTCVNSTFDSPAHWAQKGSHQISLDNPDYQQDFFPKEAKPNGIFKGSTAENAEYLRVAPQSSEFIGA
# [9] = tested on: Epidermal growth factor receptor (Homo sapiens), P00533 [L858R,T790M]; settings: NCI-H1975, at 1 µM
# [10] = Cysteine reactivity in pH 10 CAPS buffer assessed as peak area for cysteine-compound adduct formation at 10 uM after 24 hrs in presence of 100 molar excess cysteine by LC-MS analysis relative to 2-chloro-N-(4-((3-chloro-4-fluorophenyl)amino)-7-ethoxyquinazolin-6-yl)acetamide; summary of the method: as §1
Compound,T1/2 [1],pIC50 [2],Drug uptake [3],Drug uptake [4],Ratio (A549),pIC50 [5],pIC50 (NCI-H1975),inhibition [6],inhibition [7],inhibition [8],inhibition [9],Activity [10]
CCOc1cc2ncnc(Nc3ccc(F)c(Cl)c3)c2cc1NC(=O)CO,> 24 h,7.57,132 µM,1.1 µM,120,9.47,< 5.00,90%,77%,0%,0%,–
COc1cc2ncnc(Nc3ccc(F)c(Cl)c3)c2cc1OCCCN1CCOCC1 [GEFITINIB],–,–,271 µM,2.4 µM,–,–,–,–,–,–,–,–
CCOc1cc2ncnc(Nc3ccc(F)c(Cl)c3)c2cc1NC(=O)COC(C)=O,23.3 h,7.47,5.8 µM,< 0.05 µM,–,9.28,5.47,97%,75%,27%,68%,0.64 a.u.
CCOc1cc2ncnc(Nc3ccc(F)c(Cl)c3)c2cc1NC(=O)COC(=O)c1ccccc1,> 24 h,7.60,–,–,–,–,5.08,88%,89%,0.5%,43%,11 a.u.
CCOc1cc2ncnc(Nc3ccc(F)c(Cl)c3)c2cc1NC(=O)COC(=O)c1c(C)cccc1C,> 24 h,7.36,–,–,–,–,5.21,97%,97%,20%,16%,5 a.u.
